Ratio Ki and Ki data for eight compounds are collected here from ChEMBL document CHEMBL1932931, “Analogues of doxanthrine reveal differences between the dopamine D1 receptor binding properties of chromanoisoquinolines and hexahydrobenzo[a]phenanthridines” (Eur J Med Chem, 2012).

Assay [1] in a line: Selectivity ratio of Ki for dopamine D1 receptor to Ki for dopamine D2 receptor.
The target of the next assay is D(2) dopamine receptor (Homo sapiens, UniProt P14416). In words: Binding affinity to dopamine D2 receptor.
Chain of D(2) dopamine receptor (P14416 whole entry): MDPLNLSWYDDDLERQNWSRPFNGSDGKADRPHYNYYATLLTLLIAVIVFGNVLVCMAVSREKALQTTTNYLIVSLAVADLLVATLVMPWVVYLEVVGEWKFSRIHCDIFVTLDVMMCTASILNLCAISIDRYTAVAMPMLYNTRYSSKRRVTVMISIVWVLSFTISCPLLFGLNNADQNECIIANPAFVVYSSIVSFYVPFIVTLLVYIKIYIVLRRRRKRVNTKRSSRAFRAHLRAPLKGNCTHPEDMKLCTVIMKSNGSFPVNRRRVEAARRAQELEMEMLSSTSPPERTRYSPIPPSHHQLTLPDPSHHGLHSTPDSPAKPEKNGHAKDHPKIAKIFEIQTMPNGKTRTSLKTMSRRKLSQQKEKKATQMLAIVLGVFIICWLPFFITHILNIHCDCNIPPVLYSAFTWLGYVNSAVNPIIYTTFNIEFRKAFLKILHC
Assay [2] can be described thus: Displacement of [3H]SCH-23390 from dopamine D1-like receptor in porcine striatal homogenates after 30 mins by scintillation counting. The assay is classed as tissue-based, Sus scrofa. The gist of the method: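 Fresh porcine striatum was homogenized in 20 mM Hepes/0.32 M sucrose (pH 7.4), and the P2 membrane pellet was washed in 50 mM Tris (pH 7.4) and stored at -80 °C. Incubation was 30 min at 37 °C, then filtration and scintillation counting. Values are means ± SEM of 4-11 independent experiments.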

A further assay is filed under the species Sus scrofa. In words: Selectivity ratio of Ki for dopamine D2-like receptor in porcine striatal homogenates to Ki for dopamine D1-like receptor in porcine striatal homogenates. It is filed as tissue-based.
A short description of assay [3]: Displacement of [3H]spiperone from dopamine D2-like receptor in porcine striatal homogenates after 30 mins by scintillation counting. The assay is classed as tissue-based, Sus scrofa.

Each structure is given as a SMILES string. pKi: −log10 of the molar value.

As to `CCc1ccc2c(c1)[C@@H]1c3cc(O)c(O)cc3CC[C@H]1NC2`, in assay [1], the Ratio Ki amounted to 14.5. The same compound showed a negative-log Ki (pKi) on D(2) dopamine receptor of 6.38.
In assay [2], `CN1CCc2cc(Cl)c(O)cc2[C@@H](c2ccccc2)C1` gave a pKi of 9.34.
On to `Cc1ccc2c(c1)[C@@H]1c3cc(O)c(O)cc3CC[C@H]1NC2`, for which the Ratio Ki in assay [1] came to 34.7.
As for `Cc1ccc2c(c1)[C@@H]1c3cc(O)c(O)cc3OC[C@H]1NC2` (racemic), the Ratio Ki in the assay listed under Sus scrofa was found to be 55. Further, the pKi in assay [2] was 6.82; in assay [3], 5.17.
As for `CCc1ccc2c(c1)[C@@H]1c3cc(O)c(O)cc3OC[C@H]1NC2` (racemic), the Ratio Ki in the assay filed under Sus scrofa was determined as 49. Besides, the pKi is 6.74 in assay [2] and 5.19 in assay [3].
For `Oc1cc2c(cc1O)[C@H]1c3cc(F)ccc3CN[C@@H]1CO2` (racemic), in that order: 8.5, 6.96 and 6.13.
On to `Oc1cc2c(cc1O)[C@H]1c3cc(C(F)(F)F)ccc3CN[C@@H]1CO2` (racemic), for which the Ratio Ki in the assay filed under Sus scrofa was determined as 14. Also, the negative logarithm of the Ki (pKi) in assay [2] is 6.24; in assay [3] it was 5.16.
On the same counts, the results for `Oc1cc2c(cc1O)[C@H]1c3ccccc3CN[C@@H]1CS2` (racemic) are 15, 6.70 and 5.60.
